Laboratory results taken from ChEMBL document CHEMBL1130090, “Antitumor agents. 174. 2',3',4',5,6,7-Substituted 2-phenyl-1,8-naphthyridin-4-ones: their synthesis, cytotoxicity, and inhibition of tubulin polymerization” (J Med Chem, 1997).

test system: 786-0; experiment: Concentration which reduced cell growth to 50 % of level against 786-0 renal cancer line; format: functional; settings: Homo sapiens

Compared with `COc1cccc(-c2cc(O)c3c(C)ccnc3n2)c1`, `COc1ccc(-c2cc(O)c3c(C)ccnc3n2)cc1` is 490-fold higher in GI50: 0.0513 µM for the first, 25.1 µM for the second.

Going from `Cc1ccnc2nc(-c3ccc(Cl)cc3)cc(O)c12` to `Cc1cc(C)c2c(O)cc(-c3ccc(F)cc3)nc2n1`, the GI50 rises from 3.98 µM to 79.4 µM (20-fold).

Going from `COc1cccc(-c2cc(O)c3ccccc3n2)c1` to `COc1ccccc1-c1cc(O)c2cccnc2n1`, the GI50 rises from 5.13 µM to 36.3 µM (7.1-fold).

Work on `Oc1cc(-c2ccc(F)cc2)nc2ncccc12` yielded a GI50 of 44.7 µM.

test system: U-251; experiment: Concentration which reduced cell growth to 50 % of U251 cancer line; format: functional; settings: Homo sapiens

Compared with `COc1cccc(-c2cc(O)c3c(C)ccnc3n2)c1`, `COc1ccc(-c2cc(O)c3c(C)ccnc3n2)cc1` is 110-fold higher in GI50: 0.0589 µM for the first, 6.31 µM for the second.

First: Cc1ccnc2nc(-c3ccc(Cl)cc3)cc(O)c12
Second: Cc1cc(C)c2c(O)cc(-c3ccc(F)cc3)nc2n1
The GI50 of the first is 21-fold lower: 4.57 µM for the first, 95.5 µM for the second.

Going from `COc1cccc(-c2cc(O)c3ccccc3n2)c1` to `COc1ccccc1-c1cc(O)c2cccnc2n1`, the GI50 rises from 9.55 µM to 67.6 µM (7.1-fold).

With `Oc1cc(-c2ccc(F)cc2)nc2ncccc12` the GI50 was 47.9 µM.

test system: HL-60; experiment: Concentration which reduced cell growth to 50 % of level against HL-60 (TB) leukemia cell line; format: functional; settings: Homo sapiens

First: COc1cccc(-c2cc(O)c3c(C)ccnc3n2)c1
Second: COc1ccc(-c2cc(O)c3c(C)ccnc3n2)cc1
The GI50 of the first is 340-fold lower: 0.0129 µM for the first, 4.37 µM for the second.

Compared with `Cc1ccnc2nc(-c3ccc(Cl)cc3)cc(O)c12`, `Cc1cc(C)c2c(O)cc(-c3ccc(F)cc3)nc2n1` is 8.7-fold higher in GI50: 1.78 µM for the first, 15.5 µM for the second.

Going from `COc1cccc(-c2cc(O)c3ccccc3n2)c1` to `COc1ccccc1-c1cc(O)c2cccnc2n1`, the GI50 rises from 2.09 µM to 38.9 µM (19-fold).

Molecule `Oc1cc(-c2ccc(F)cc2)nc2ncccc12` has a GI50 of 12.9 µM.

test system: Tumor Cell line; experiment: Cytotoxic effect in human tumor cell lines, tested by the National Cancer Institute; format: functional; settings: read-out: Average LogGI50 (converted)

Going from `COc1cccc(-c2cc(O)c3c(C)ccnc3n2)c1` to `COc1ccc(-c2cc(O)c3c(C)ccnc3n2)cc1`, the GI50 rises from 0.0589 µM to 12.9 µM (220-fold).

First: Cc1ccnc2nc(-c3ccc(Cl)cc3)cc(O)c12
Second: Cc1cc(C)c2c(O)cc(-c3ccc(F)cc3)nc2n1
The GI50 of the first is 7.9-fold lower: 5.13 µM for the first, 40.7 µM for the second.

Compared with `COc1cccc(-c2cc(O)c3ccccc3n2)c1`, `COc1ccccc1-c1cc(O)c2cccnc2n1` is 6.6-fold higher in GI50: 6.17 µM for the first, 40.7 µM for the second.

For `Oc1cc(-c2ccc(F)cc2)nc2ncccc12`, the GI50 was 45.7 µM.

test system: HCT-116; experiment: Concentration which reduced cell growth to 50 % of level against HCT116 colon cancer cell line; format: functional; settings: Homo sapiens

Compared with `COc1cccc(-c2cc(O)c3c(C)ccnc3n2)c1`, `COc1ccc(-c2cc(O)c3c(C)ccnc3n2)cc1` is 140-fold higher in GI50: 0.0447 µM for the first, 6.46 µM for the second.

Compared with `Cc1ccnc2nc(-c3ccc(Cl)cc3)cc(O)c12`, `Cc1cc(C)c2c(O)cc(-c3ccc(F)cc3)nc2n1` is 13-fold higher in GI50: 3.72 µM for the first, 50.1 µM for the second.

Going from `COc1ccccc1-c1cc(O)c2cccnc2n1` to `Oc1cc(-c2ccc(F)cc2)nc2ncccc12`, the GI50 rises from 27.5 µM to 42.7 µM (1.6-fold).

test system: SF-295; experiment: Concentration which reduced cell growth to 50 % of level against SF-295 CNS cancer line; format: functional; settings: Homo sapiens

Going from `COc1cccc(-c2cc(O)c3c(C)ccnc3n2)c1` to `COc1ccc(-c2cc(O)c3c(C)ccnc3n2)cc1`, the GI50 rises from 0.0288 µM to 19.5 µM (680-fold).

First: Cc1ccnc2nc(-c3ccc(Cl)cc3)cc(O)c12
Second: Cc1cc(C)c2c(O)cc(-c3ccc(F)cc3)nc2n1
The GI50 of the first is 9.3-fold lower: 5.37 µM for the first, 50.1 µM for the second.

Compared with `COc1ccccc1-c1cc(O)c2cccnc2n1`, `Oc1cc(-c2ccc(F)cc2)nc2ncccc12` is 2.1-fold higher in GI50: 23.4 µM for the first, 50.1 µM for the second.

target: Tubulin beta chain (Bos taurus, UniProt Q6B856); experiment: Inhibition of bovine tubulin polymerization; format: functional; settings: not given
Sequence (Q6B856 whole entry): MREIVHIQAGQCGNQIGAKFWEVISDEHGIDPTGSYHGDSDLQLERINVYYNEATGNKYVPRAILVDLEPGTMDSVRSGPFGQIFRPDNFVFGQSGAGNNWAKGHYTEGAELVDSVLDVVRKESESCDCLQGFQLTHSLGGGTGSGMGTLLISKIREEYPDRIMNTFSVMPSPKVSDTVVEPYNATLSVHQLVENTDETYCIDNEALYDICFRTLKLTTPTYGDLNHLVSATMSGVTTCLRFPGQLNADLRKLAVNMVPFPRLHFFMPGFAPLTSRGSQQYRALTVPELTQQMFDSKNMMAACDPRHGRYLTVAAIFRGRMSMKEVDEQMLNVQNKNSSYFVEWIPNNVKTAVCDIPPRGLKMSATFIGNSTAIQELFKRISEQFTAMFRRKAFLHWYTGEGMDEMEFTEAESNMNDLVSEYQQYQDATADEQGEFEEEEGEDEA

First: COc1cccc(-c2cc(O)c3c(C)ccnc3n2)c1
Second: COc1ccc(-c2cc(O)c3c(C)ccnc3n2)cc1
The IC50 of the first is 14-fold lower: 0.62 µM for the first, 8.8 µM for the second.

Compared with `Cc1ccnc2nc(-c3ccc(Cl)cc3)cc(O)c12`, `Cc1cc(C)c2c(O)cc(-c3ccc(F)cc3)nc2n1` is higher in IC50: 4.8 µM for the first, greater than 40 µM for the second.

`COc1ccccc1-c1cc(O)c2cccnc2n1` and `Oc1cc(-c2ccc(F)cc2)nc2ncccc12` cannot be ordered by IC50: greater than 40 µM for the first, greater than 40 µM for the second.

test system: MDA-N; experiment: Concentration which reduced cell growth to 50 % of level against MDA-N breast cancer line; format: functional; settings: Homo sapiens

First: COc1cccc(-c2cc(O)c3c(C)ccnc3n2)c1
Second: COc1ccc(-c2cc(O)c3c(C)ccnc3n2)cc1
The GI50 of the first is lower: less than 0.01 µM for the first, 2.09 µM for the second.

Going from `Cc1ccnc2nc(-c3ccc(Cl)cc3)cc(O)c12` to `Cc1cc(C)c2c(O)cc(-c3ccc(F)cc3)nc2n1`, the GI50 rises from 1.32 µM to 25.1 µM (19-fold).

`COc1ccccc1-c1cc(O)c2cccnc2n1` and `Oc1cc(-c2ccc(F)cc2)nc2ncccc12` are within 1.5-fold of each other in GI50: 20 µM for the first, 14.1 µM for the second.

target: Tubulin alpha chain (Sus scrofa) (UniProt P02550); experiment: Inhibition of colchicine binding and evaluated only when polymerization IC50 <=1 uM; format: functional; settings: not given
How it was run: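 Electrophoretically homogeneous bovine brain tubulin (1.0 µM) incubated 20 min at 37 °C with 5.0 µM [3H]colchicine and 5.0 µM inhibitor in 1.0 M monosodium glutamate (pH 6.6), 1 mM MgCl2, 0.1 mM GTP, 5% (v/v) DMSO. Mixtures filtered through two stacked DEAE-cellulose filters and washed with water. Bound radioactivity counted by liquid scintillation.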

Tubulin alpha chain (Sus scrofa), sequence (P02550 whole entry, looked up): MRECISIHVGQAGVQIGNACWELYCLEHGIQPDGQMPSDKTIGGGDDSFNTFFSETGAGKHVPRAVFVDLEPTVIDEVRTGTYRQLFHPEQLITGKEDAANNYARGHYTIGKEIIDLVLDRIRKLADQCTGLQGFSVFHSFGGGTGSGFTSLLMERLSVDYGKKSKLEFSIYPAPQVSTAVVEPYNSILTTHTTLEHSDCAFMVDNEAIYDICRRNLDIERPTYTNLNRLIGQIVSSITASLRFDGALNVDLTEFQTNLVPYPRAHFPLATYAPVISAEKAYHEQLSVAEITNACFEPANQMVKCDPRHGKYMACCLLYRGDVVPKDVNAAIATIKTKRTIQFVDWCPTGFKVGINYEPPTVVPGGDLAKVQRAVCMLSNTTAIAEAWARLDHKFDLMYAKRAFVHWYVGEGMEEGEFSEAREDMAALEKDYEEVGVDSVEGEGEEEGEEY

Work on `COc1cccc(-c2cc(O)c3c(C)ccnc3n2)c1` yielded an inhibition of 28%.

test system: SK-MEL-5; experiment: Concentration which reduced cell growth to 50 % of level against SK-MEL-5 melanoma cell line; format: functional; settings: Homo sapiens

Going from `COc1cccc(-c2cc(O)c3c(C)ccnc3n2)c1` to `COc1ccc(-c2cc(O)c3c(C)ccnc3n2)cc1`, the GI50 rises from 0.0224 µM to 3.89 µM (170-fold).

Going from `Cc1ccnc2nc(-c3ccc(Cl)cc3)cc(O)c12` to `Cc1cc(C)c2c(O)cc(-c3ccc(F)cc3)nc2n1`, the GI50 rises from 3.47 µM to 26.3 µM (7.6-fold).

`COc1ccccc1-c1cc(O)c2cccnc2n1` and `Oc1cc(-c2ccc(F)cc2)nc2ncccc12` are within 1.5-fold of each other in GI50: 31.6 µM for the first, 30.2 µM for the second.

test system: NCI-H460; experiment: Concentration which reduced cell growth to 50 % of level against NCI-H460 non -small-cell lung cancer cell line; format: functional; settings: Homo sapiens

First: COc1cccc(-c2cc(O)c3c(C)ccnc3n2)c1
Second: COc1ccc(-c2cc(O)c3c(C)ccnc3n2)cc1
The GI50 of the first is 130-fold lower: 0.0479 µM for the first, 6.17 µM for the second.

First: Cc1ccnc2nc(-c3ccc(Cl)cc3)cc(O)c12
Second: Cc1cc(C)c2c(O)cc(-c3ccc(F)cc3)nc2n1
The GI50 of the first is 14-fold lower: 3.72 µM for the first, 51.3 µM for the second.

First: COc1cccc(-c2cc(O)c3ccccc3n2)c1
Second: COc1ccccc1-c1cc(O)c2cccnc2n1
The GI50 of the first is 9.8-fold lower: 3.98 µM for the first, 38.9 µM for the second.

With `Oc1cc(-c2ccc(F)cc2)nc2ncccc12` the GI50 was 34.7 µM.

test system: PC-3; experiment: Concentration which reduced cell growth to 50 % of level against PC-3 prostate cancer line; format: functional; settings: Homo sapiens

Going from `COc1cccc(-c2cc(O)c3c(C)ccnc3n2)c1` to `COc1ccc(-c2cc(O)c3c(C)ccnc3n2)cc1`, the GI50 rises from 0.0263 µM to 18.2 µM (690-fold).

Compared with `Cc1ccnc2nc(-c3ccc(Cl)cc3)cc(O)c12`, `Cc1cc(C)c2c(O)cc(-c3ccc(F)cc3)nc2n1` is 10-fold higher in GI50: 2.88 µM for the first, 30.2 µM for the second.

Going from `COc1ccccc1-c1cc(O)c2cccnc2n1` to `Oc1cc(-c2ccc(F)cc2)nc2ncccc12`, the GI50 rises from 29.5 µM to 45.7 µM (1.5-fold).

test system: MDA-MB-435; experiment: Concentration which reduced cell growth to 50 % of level against MDA-MB-435 breast cancer line; format: functional; settings: Homo sapiens

First: COc1cccc(-c2cc(O)c3c(C)ccnc3n2)c1
Second: COc1ccc(-c2cc(O)c3c(C)ccnc3n2)cc1
The GI50 of the first is lower: less than 0.01 µM for the first, 2.4 µM for the second.

Compared with `Cc1ccnc2nc(-c3ccc(Cl)cc3)cc(O)c12`, `Cc1cc(C)c2c(O)cc(-c3ccc(F)cc3)nc2n1` is 25-fold higher in GI50: 0.759 µM for the first, 18.6 µM for the second.

First: COc1ccccc1-c1cc(O)c2cccnc2n1
Second: Oc1cc(-c2ccc(F)cc2)nc2ncccc12
The GI50 of the first is 3.3-fold higher: 39.8 µM for the first, 12 µM for the second.

test system: OVCAR-3; experiment: Concentration which reduced cell growth to 50 % of level against OVCAR-3 ovarian cancer line; format: functional; settings: Homo sapiens

First: COc1cccc(-c2cc(O)c3c(C)ccnc3n2)c1
Second: COc1ccc(-c2cc(O)c3c(C)ccnc3n2)cc1
The GI50 of the first is 540-fold lower: 0.0257 µM for the first, 13.8 µM for the second.

Going from `Cc1ccnc2nc(-c3ccc(Cl)cc3)cc(O)c12` to `Cc1cc(C)c2c(O)cc(-c3ccc(F)cc3)nc2n1`, the GI50 rises from 3.16 µM to 43.7 µM (14-fold).

`COc1ccccc1-c1cc(O)c2cccnc2n1` and `Oc1cc(-c2ccc(F)cc2)nc2ncccc12` are within 1.5-fold of each other in GI50: 47.9 µM for the first, 45.7 µM for the second.
